assay: Toxicity liver stage against HepG2, at 10uM; format: cell-based; parameters: test concentration 10 uM, cell line HepG2-A16-CD81EGFP; conditions: human, HepG2-A16-CD81EGFP cells; read-out: INHIBITION
In short: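 Uninfected HepG2-A16-CD81EGFP cells, 3 × 10^3 per well, 1536-well, plated on prespotted compound at 10 μM final, parasite-free screening media added to match infected plates; puromycin 10 μM positive, DMSO 0.5% negative; run in parallel with 48 h PbLuc assay at 37 °C, 5% CO2; viability by CellTiter-Glo luminescence, normalized to controls.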

SMILES	cytotoxicity at 10 µM
CCNC(=O)N1C[C@@H]2OCC(=O)N(CC3CC3)[C@@H]2C1	0.434%
COc1ccc(CN[C@@H]2CO[C@H](CNC(=O)NC(C)C)[C@H]2O)cc1	-4.7%
CCCSc1ncccc1C(=O)NCc1ccc(S(N)(=O)=O)cc1	6.02%
O=C(CNC(=O)N1CCc2c([nH]c3ccc(Cl)cc23)C1)NC1CCCC1	-2.91%
O=C(COc1coc(CN2CCCC2)cc1=O)Nc1ccc(Cl)c(Cl)c1	0.0723%
O=C(CCc1nc2cc(Br)cnc2[nH]1)NCCCn1ccnc1	0.905%
O=C(NC1CC(=O)N(C2CC2)C1)c1cccs1 (stereo not drawn)	17.5%
Cc1nn(C)c(C)c1S(=O)(=O)NCC1CCN(c2ccccn2)CC1	6.5%
Cn1cc(C(=O)Nc2ccc3c(c2)CN(C(=O)C2CC2)CC3)nn1	4.59%
COc1nn(C)cc1C(=O)NCC(OC)c1ccccc1C (stereo not drawn)	-8.32%
C[C@H]1C[C@H]2CN(S(=O)(=O)c3ccc(F)cc3)CC[C@H]2O1	1.79%
c1cnc(N2CCCn3c(nnc3Cn3cccn3)C2)nc1	-1.58%
CC(C)NC(=O)N1CCC(c2nnc3ccc(C(=O)N(C)C)cn23)C1 (stereo not drawn)	8.79%
O=S(=O)(Nc1cnn(C2CCOCC2)c1)c1ccc(F)c(F)c1	6.04%
CCN(c1ccc(C(=O)NCCCN2CCCC2)cc1)S(=O)(=O)CC	-3.29%
O=C(COCC(=O)N(c1ccccc1)c1ccccc1)N1CCCC1	10.9%
CNC(=O)c1sc2ncccc2c1C1CCN(C(=O)CCOC)C1 (stereo not drawn)	6.42%
Cc1noc(C)c1-c1cc(CCC2CN(C(=O)CN)CCO2)ncn1 (stereo not drawn)	2.89%
COCC(=O)N1CCC([C@@H]2C[C@H](C(F)(F)F)n3nc(C)cc3N2)CC1	-33.6%
CC(=O)N1CCC(C(=O)N2CCCC(Cc3ccccn3)C2)CC1 (stereo not drawn)	6.97%
CC(=O)N1CCC(c2cc(Nc3ncccn3)nc(C)n2)C1 (stereo not drawn)	-27.7%
CC(=O)N1CCN(C(C)C)CC(COc2ccccc2)C1 (stereo not drawn)	-28.8%
CCNC(=O)c1cccc(CNC(=O)c2cnc(C(C)(C)C)s2)c1	-0.969%

SMILES	cytotoxicity at 10 µM
c1cnn(CC2CN(c3ncnc4c3CCC4)CCO2)c1 (stereo not drawn)	31.2%
CC(NC(=O)Nc1ccc(-c2csnn2)cc1)C(=O)NC(C)(C)C (stereo not drawn)	9.11%
FC(F)(F)CCN(Cc1ccon1)C1CCCC1	1.87%
CN(Cc1nc(C(F)(F)F)cs1)C(=O)CCc1cccnc1	9.75%
CC(=O)N1CCC(NC(=O)CN2CCCc3c(C)ccc(F)c32)CC1	-5.82%
CN1CCN(CCOc2ccc(NC(=O)c3ccoc3)cc2)CC1	-2.09%
O=C(c1sccc1Br)N1CCOCC1	-2.34%
CC(=O)NCCCNC(=O)N(C)C(C)Cc1ccc(Cl)cc1 (stereo not drawn)	0.866%
c1csc(-c2nc(CN3CCN(c4cnccn4)CC3)co2)c1	-5.67%
CCn1c(C)cc(C(=O)N2CCC(NC(=O)c3cc(C)no3)CC2)c1C	-1.1%
CN(C)C(=O)c1cccc(CCNc2ccccc2S(C)(=O)=O)c1	11.5%
COc1cc2c(cc1OC)CN(C(=O)Cn1nc(C)cc1C)CC2	1.29%
O=C1CC[C@H](C(=O)N(Cc2cccc(Br)c2)C2CC2)N1	7.24%
CC(C)(C)c1n[nH]c(C2CN(Cc3ncc[nH]3)CCO2)n1 (stereo not drawn)	3.01%
CC1CCC(NC(=O)CNC2(c3cccc(Br)c3)CCOCC2)CC1 (stereo not drawn)	2.94%
Cc1c(NCCCOc2cccc(C#N)c2)cccc1C(N)=O	-0.572%
Cc1ccccc1-c1noc(CN2CCC(c3ccn[nH]3)CC2)n1	1.98%
Cc1nc(CN2CCC(c3nc4cc(Cl)ccc4o3)CC2)oc1C	-8.56%
COC(=O)CNC(=O)C1CCN(S(C)(=O)=O)CC1	2.91%
O=C(NCc1ccccc1F)N1CCCCC1C1OCCO1 (stereo not drawn)	2.01%
O=C(CCNC(=O)c1cccc(OC(F)F)c1)Nc1cccnc1	0.258%
Cc1nc(C)n(CC2CN(CCc3cccs3)CCO2)n1 (stereo not drawn)	7.12%
CSC1(CNc2ccc(Br)cn2)CCOCC1	-9.99%

SMILES	cytotoxicity at 10 µM
Cc1nc(C2(NCc3cccc(F)c3F)CCCCC2)no1	0.749%
O=C(CCc1ccc(Br)cc1)NCCc1nnc[nH]1	2.7%
O=S(=O)(N1CCCCC1)N1CCOC2(CCCC2)C1	-3.73%
CC(C)NC(=O)C(C)S(=O)(=O)c1cc2c(cc1Cl)OCCO2 (stereo not drawn)	-3.25%
N#Cc1ccc(S(=O)(=O)Nc2ccccc2C#N)cn1	-2.93%
CC(C)OCCC(=O)N(C)c1ccc(F)c(Cl)c1	-4.62%
Cc1ccccc1CNC(=O)CNc1ccc(OC2CCOC2)cc1 (stereo not drawn)	2.77%
CCOc1ccc(C(=O)N(Cc2cnn(C)c2)C(C)C)cc1	13.4%
Cn1ccc(C(=O)NCc2ccc(Cn3ccnc3)cc2)cc1=O	3.32%
CC(C)(NS(C)(=O)=O)c1nc(-c2ccc(F)c(F)c2)no1	-1.49%
CC(C)c1csc(C2CCCN(C(=O)c3ccc(=O)n(C)n3)C2)n1 (stereo not drawn)	9.24%
CCn1c(C)nnc1CN(C)C1CCN(Cc2cnc(C)cn2)C1 (stereo not drawn)	14.6%
COc1ccc(NC(=O)NC(C)c2nc[nH]n2)cc1 (stereo not drawn)	-7.71%
CN(CCNC(=O)N1CCN(Cc2ccon2)CC1)c1ccccc1	22.2%
CSC(C)(C)CNC(=O)NCCC1CCN(C)CC1	22.3%
CN1CCCC(CNC(=O)N2CCN(Cc3ccon3)CC2)C1 (stereo not drawn)	15.5%
Cc1nn(C)c(C)c1C1COCCN1c1ncnc2sccc12 (stereo not drawn)	2.84%
CCOc1ccc(CN(C)C(=O)NC(C)c2nncn2C)cc1 (stereo not drawn)	8.62%
CC(=O)N1CCC(C(=O)NCCN2CCC(C)CC2)CC1	12.8%
COCC1CN(C(=O)c2ccc(C)o2)Cc2nccn2C1 (stereo not drawn)	-97.1%
O=C(Cc1ccccn1)N1C[C@H]2CCC[C@@]2(COc2ccccn2)C1	1.86%
CCn1ncc2[nH]c(-c3cc4c(cc3OC)OCO4)nc21	-2.99%
O=C(C1CCCN(C2CCOCC2)C1)N1CCc2ncccc2C1 (stereo not drawn)	4.21%

SMILES	cytotoxicity at 10 µM
COC(=O)c1ccc(C(=O)N2CCCC(Nc3ccc(F)cc3)C2)cc1 (stereo not drawn)	1.34%
COCCCC1(CO)CCCN(CCOC)C1 (stereo not drawn)	-1.87%
COC1CCCN(CCCc2cn[nH]c2)C1 (stereo not drawn)	2.24%
CCC1CCN(CCn2cnc3c(C)csc3c2=O)CC1	-6.94%
COc1cccc(CN2CCCC3(CCN(C(CO)CO)C3)C2)c1 (stereo not drawn)	-5.96%
Cc1nn(CC(=O)N(C)Cc2nncn2C(C)C)c(=O)c2ccccc12	3.1%
CCN1CCN(Cc2nc(Cc3ccccc3)n[nH]2)CC1	-9.34%
CC(CN1CCOCC1)NC1CCN(Cc2cccc(O)c2)CC1 (stereo not drawn)	-0.683%
Cc1ccc(C(=O)O)c(N2Cc3cnc(C(C)(C)C)nc3C2)n1	5.67%
COc1ccc(CN2C[C@@H](CN(C)C)[C@@H](CO)C2)cc1CN1CCCC1	4.59%
CN(C)CCNc1cc(-c2ncccc2Cl)c2cc[nH]c2n1	8.45%
Cc1nc(N)sc1C(=O)N1CCCC(c2nccn2CCCN(C)C)C1 (stereo not drawn)	-6.82%
c1ncn(CC2CN(Cc3nc(C4CC4)no3)CCO2)n1 (stereo not drawn)	-8.45%
CC(NC(=O)NCCCN1CCCC1=O)c1nncn1C (stereo not drawn)	-3.08%
COc1cccc(-c2noc(CN3CCOCC3C)n2)c1 (stereo not drawn)	-11.7%
Cc1csc(CCNC(=O)NC(C)Cn2cccn2)n1 (stereo not drawn)	-18%
O=C(Cc1cccnc1)N1CCCC(n2cncn2)C1 (stereo not drawn)	-13.1%
OC(CN1CCC(c2ccn[nH]2)CC1)c1ccc(F)cc1F (stereo not drawn)	-17.9%
Cc1nccn1CC1CCCN1S(=O)(=O)Cc1cccc(F)c1 (stereo not drawn)	-15.8%
O=C(Nc1cccnc1N1CCCC1)C1CCS(=O)(=O)C1 (stereo not drawn)	-13.1%
CN(CCC(=O)N1CCc2sccc2C1)Cc1ccc2c(c1)OCCO2	-14.8%
Cc1cnn(CC2CN(CC(=O)N(C)Cc3cnn(C)c3)CCO2)c1 (stereo not drawn)	-18.4%
Cn1nc2c(cc1=O)CN(Cc1nc(-c3ccsc3)no1)CC2	-2.21%

SMILES	cytotoxicity at 10 µM
O=C(NCCCN1CCc2ccccc2C1)c1ccccc1Cl	-13%
Cc1cn2c(n1)CCC(NC(=O)c1oc(Br)cc1C)C2 (stereo not drawn)	-20.8%
CC(C)C(NC(N)=O)C(=O)NCc1ccc(N2CCCC2)nc1 (stereo not drawn)	-16.9%
Cc1cccc(NC(=O)Cn2nc3ccccn3c2=O)c1C	-13.4%
Cc1ccccc1OCC(=O)N1CCN(C2CCOC2=O)CC1 (stereo not drawn)	-19.3%
Cc1cnn(CCC(=O)N2CCCC(c3nc(C)c(C)s3)C2)c1 (stereo not drawn)	-19.2%
NC(=O)C1CCN(CCc2ccc(NC(=O)C3CCC3)cc2)CC1	-3.86%
Cc1noc2ncc(C(=O)N(CC3CCOC3)C3CC3)cc12 (stereo not drawn)	-6.64%
Cc1nc(CNCC2CCCN2c2cccnn2)cs1 (stereo not drawn)	-6.26%
Cc1nn(C)c(Cl)c1C1CCCN1CCc1ccccn1 (stereo not drawn)	4.6%
O=C(c1cccc(CN2CCCC2)c1)N1CCCC(n2cncn2)C1 (stereo not drawn)	-11.9%
Cc1ccc(N2CCCC(NCc3ccncc3)C2)nn1 (stereo not drawn)	2.55%
CN1CCc2onc(Cn3cccc3)c2C1	7.25%
CCN1CCOCC12CCN(C(=O)C1CCCC1)CC2	-0.272%
COc1ccc(OCCNCc2c(C)nn(C)c2N(C)C)cc1	-6.63%
O=C([C@@H]1CC[C@@H]2[C@@H](CCN2Cc2cccc(F)c2)O1)N1CCCCO1	-6.71%
CC(C)N1CCN(c2ccc3ccc(C(=O)NC4CCCC4)cn23)CC1	1.26%
CC1c2ncc(COc3cccnc3)n2CCN1C(=O)C1=CCCC1 (stereo not drawn)	-2.59%
CC(C)OCc1ncn2c1CN(Cc1cnn(C)c1)CCC2	6.13%
O=C(CCN1C[C@H]2CC[C@@H]1C2)N1CCN(c2cccc(Cl)c2)C(=O)C1	1.4%
O=C(CC1[C@H]2CN(Cc3ccc(F)cc3)C[C@@H]12)N1CCCC1 (stereo partly drawn)	-0.744%
